Converted amounts (≈) assume the structure as drawn. The source made the active and inactive calls. The rule behind the calls is not given here.
Columns and labels:
[1] = tested on: Chlamydia pneumoniae; assay: Antibacterial activity against Chlamydia pneumoniae CWL029 infected in human HL cells assessed as inhibition of bacterial growth at 10 uM after 72 hrs by TR-FIA method; type: functional
Outline: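 HL cells were seeded at 6×10^4/well in RPMI 1640 with 7.5% FBS, 2 mM glutamine and gentamicin, then infected 24 h later with CWL-029 at MOI 0.2 plus 0.5 μg/mL cycloheximide and centrifuged 1 h. Compounds were added in six replicates for 72 h at 37 C. After methanol fixation, wells were labelled with europium-conjugated chlamydial antibody (100 ng/mL, 30 min, 37 C) and read by time-resolved fluorescence; rifampicin 0.012 μM served as control.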

[2] = Cytotoxicity against human HL cells assessed as cell viability at 10 uM after 72 hrs by celltiter-glo analysis; type: cell-based; conditions: read-out: Activity
Outline: (§1)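 After 72 h, viability was measured as intracellular ATP by CellTiter-Glo luminescence after partial medium replacement. Results are expressed as a percentage of cells given DMSO-adjusted medium.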

[3] = tested on: Chlamydia pneumoniae; assay: Chlamydiostatic activity against Chlamydia pneumoniae CV6 infected in human Hep2 cells after 72 hrs by fluorescence assay; type: functional, HEp-2; conditions: CV6, 72 h
Outline: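 Confluent HEp-2 monolayers on coverslips were centrifuged with C. pneumoniae CV-6 (10^3 IFU/mL; 1700g, 45 min, 35 C). Medium was replaced with MEM containing cycloheximide 1 μg/mL and serial 2-fold compound dilutions. After 72 h at 35 C, 5% CO2, inclusions were stained with fluorescein-conjugated anti-Chlamydia LPS mAb. MIC is the lowest concentration with no IFU; titrations were run in duplicate.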

[4] = tested on: Chlamydia pneumoniae; assay: Antibacterial activity against Chlamydia pneumoniae CV6 infected in human Hep2 cells assessed as minimal chlamydiocidal activity after 72 hrs by fluorescence assay; type: functional, HEp-2; conditions: CV6, 72 h
Outline: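 CV-6 was grown in HEp-2 cells under 2-fold compound dilutions (MEM, cycloheximide 1 μg/mL, 72 h, 35 C). Drug medium was then removed, wells washed with PBS pH 7.4 and fed drug-free medium. Monolayers were disrupted, passed onto fresh monolayers, incubated and stained with fluorescein anti-LPS mAb. MCC is the lowest concentration giving no IFU in the antibiotic-free passage; run in duplicate.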

[5] = tested on: Staphylococcus aureus; assay: Antibacterial activity against Staphylococcus aureus ATCC 25923 assessed as inhibition of bacterial growth at 50 uM after 18 hrs by photometric method; type: functional
Outline: (§2)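 Bacteria were dispensed with 0.01% resazurin and compound, reaching a final 50 μM; ampicillin 25 μM was the control. After 18 h at 37 C, resazurin was read photometrically at 600 nm.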

[6] = tested on: Escherichia coli; assay: Antibacterial activity against Escherichia coli ATCC 25922 assessed as inhibition of bacterial growth at 50 uM after 18 hrs by photometric method; type: functional, organism-based; outline: as §2
[7] = tested on: HL; assay: Cytotoxicity against human HL cells at 2.5 uM after 72 hrs by celltiter-glo analysis; type: cell-based; outline: as §1

| SMILES | inhibition at 10 µM [1] [%] | viability at 72 h, 10 µM [2] [%] | MIC [3] [µM] | MCC [4] [µM] | growth inhibition (GI) [5] | growth inhibition (GI) [6] | Activity [7] |
| --- | --- | --- | --- | --- | --- | --- | --- |
| O=C(Nc1cccc(-c2ncc[nH]2)c1)c1cccs1 | 0 | 115 | – | – | – | – | – |
| CC[C@H]1OC(=O)[C@H](C)[C@@H](O[C@H]2C[C@@](C)(OC)[C@@H](O)[C@H](C)O2)[C@H](C)[C@@H](O[C@@H]2O[C@H](C)C[C@H](N(C)C)[C@H]2O)[C@](C)(O)C[C@@H](C)C(=O)[C@H](C)[C@@H](O)[C@]1(C)O [ERYTHROMYCIN] | – | – | 0.17 (≈ 0.125 µg/mL) | 0.17 | – | – | – |
| O=C(Nc1cccc(-c2nc3ccccc3[nH]2)c1)c1ccco1 | 45 | 98 | – | – | inactive | inactive | – |
| O=C(Nc1cccc(-c2nc3ccccc3[nH]2)c1)C1CCCCC1 | 100 | 94 | 24.5 (≈ 7.83 µg/mL) | 24.5 | inactive | inactive | Non-toxic |
| O=C(Cc1cccs1)Nc1cccc(-c2nc3ccccc3[nH]2)c1 | 70 | 107 | – | – | inactive | inactive | – |
| O=C(Nc1ccc(-c2nc3ccccc3[nH]2)cc1)c1cccs1 | 0 | 96 | – | – | inactive | inactive | – |
| O=C(Nc1cccc(-c2nc3ccccc3o2)c1)c1cccs1 | 61 | 94 | – | – | – | – | – |
| Cc1c(NC(=O)c2cccs2)cccc1-c1nc2ccccc2[nH]1 | 59 | 87 | – | – | inactive | inactive | – |
| O=C(Nc1cccc(-c2nc3ccccc3[nH]2)c1)c1ccccc1 | 99 | 98 | – | – | inactive | inactive | – |
| CC(=O)Nc1cccc(-c2nc3ccccc3[nH]2)c1 | 0 | 100 | – | – | inactive | inactive | – |
| COc1ccccc1C(=O)Nc1cccc(-c2nc3ccccc3[nH]2)c1 | 0 | 107 | – | – | inactive | inactive | – |
| COc1ccc2[nH]c(-c3cccc(NC(=O)c4cccs4)c3)nc2c1 | 74 | 98 | – | – | inactive | inactive | – |
| O=C(Nc1cccc(-c2nc3cc(Cl)ccc3[nH]2)c1)c1cccs1 | 89 | 92 | 196 (≈ 69.4 µg/mL) | > 196 | inactive | inactive | Non-toxic |
| COc1ccc(-c2nc3ccccc3[nH]2)cc1NC(=O)c1cccs1 | 52 | 101 | – | – | inactive | inactive | – |
| O=C(Nc1cccc(-c2nc3ccccc3[nH]2)c1)c1cccs1 | 89 | 98 | 196 (≈ 62.6 µg/mL) | > 196 | inactive | inactive | Non-toxic |
| Cc1cccc2[nH]c(-c3cccc(NC(=O)c4cccs4)c3)nc12 | 89 | 102 | – | – | inactive | inactive | – |

| SMILES | inhibition at 10 µM [1] [%] | viability at 72 h, 10 µM [2] [%] | MIC [3] [µM] | MCC [4] [µM] | growth inhibition (GI) [5] | growth inhibition (GI) [6] | Activity [7] |
| --- | --- | --- | --- | --- | --- | --- | --- |
| COc1cccc(C(=O)Nc2cccc(-c3nc4ccccc4[nH]3)c2)c1 | 98 | 97 | – | – | inactive | inactive | – |
| O=C(Nc1cccc(-c2nc3ccccc3[nH]2)c1)c1cccc(Cl)c1 | 94 | 106 | – | – | inactive | inactive | – |
| Cn1c(-c2cccc(NC(=O)c3cccs3)c2)nc2ccccc21 | 0 | 102 | – | – | inactive | inactive | – |
| O=C(Nc1cccc(-c2nc3ccccc3[nH]2)c1)c1ccccc1C(F)(F)F | 96 | 80 | – | – | inactive | inactive | – |
| CC(C)(C)C(=O)Nc1cccc(-c2nc3ccccc3[nH]2)c1 | 0 | 98 | – | – | inactive | inactive | – |
| O=C(Nc1cccc(-c2nc3ccccc3[nH]2)c1)c1ccoc1 | 78 | 101 | – | – | inactive | inactive | – |
| O=C(Nc1cccc(-c2ncc[nH]2)c1)c1ccsc1 | 0 | 133 | – | – | – | – | – |
| Cn1cccc1C(=O)Nc1cccc(-c2nc3ccccc3[nH]2)c1 | 80 | 104 | – | – | inactive | inactive | – |
| O=C(Nc1cccc(-c2nc3ccccc3[nH]2)c1)c1cscn1 | 39 | 98 | – | – | inactive | inactive | – |
| O=C(Nc1cccc(-c2nc3ccccc3[nH]2)c1)c1ccsc1 | 68 | 98 | > 196 | > 196 | inactive | inactive | Non-toxic |
| O=C(Nc1cccc(-c2nc3ccccc3[nH]2)c1)c1cccc(F)c1 | 58 | 101 | – | – | inactive | inactive | – |
| COC(=O)c1cccc(C(=O)Nc2cccc(-c3nc4ccccc4[nH]3)c2)c1 | 99 | 99 | – | – | inactive | inactive | – |
| COc1ccc2[nH]c(-c3cccc(NC(=O)c4ccsc4)c3)nc2c1 | 73 | 95 | 12.6 (≈ 4.4 µg/mL) | 12.6 | inactive | inactive | Non-toxic |
| O=S(=O)(Nc1cccc(-c2nc3ccccc3[nH]2)c1)c1ccccc1 | 0 | 77 | – | – | inactive | inactive | – |
| Cc1ccccc1C(=O)Nc1cccc(-c2nc3ccccc3[nH]2)c1 | 99 | 90 | 6.1 (≈ 2 µg/mL) | 24.5 | inactive | inactive | Non-toxic |
